ADAM10 inh: human ADAM10 inhibitors, primary screen, biochemical, QFRET, HTS | Disintegrin and metalloproteinase domain-containing protein 10 (Homo sapiens), O14672 | recombinant ADAM10, EDANS/DABCYL FRET peptide cleavage, 3 h | inhibition, % at 7 µM | 0.62% of 370,000 active;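 active means inhibition above a per-campaign cutoff equal to the mean of compounds falling between control-based bounds plus 3 SD, cut at about 20% in these data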;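 further: 0% = DMSO wells while the 100% control is not disclosed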
aDG glyco up: activators of alpha-DG glycosylation, primary screen, uHTS, Pro5-aDG cells, AlphaScreen. alpha-DG glycosylation AlphaScreen (IIH6); 0% Pro5, 100% B10-LARGE cell signal. activation, % at 10 µM. 0.22% of 360,000 active. AID 624168, 2012;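 active means activation of at least 8% versus controls, or a plate z-score of at least 8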;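 further: Pro5 are CHO cells carrying HIG-tagged alpha-DG that lacks glycosylation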
MPTP block: mitochondrial permeability transition pore inhibitors, primary screen, biochemical, isolated mouse mitochondria, absorbance; Ca2+ swelling absorbance, 30 min; inhibition, % at 10 µM; 1.4% of 360,000 active;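 active means inhibition of 50% or more, scaled per plate between neutral and stimulator controls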;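 further: 0% = DMSO wells given calcium and 100% = 1 mM EGTA wells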
ADAM17 inh: ADAM17 inhibitors, primary screen, biochemical, QFRET. recombinant ADAM17, EDANS/DABCYL FRET peptide cleavage. AID 720648, 2013. 0.83% of 370,000 active. inhibition, % at 6.95 µM;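 active means inhibition above the mean of compounds lying between control limits plus 3 SD, set per campaign, cut at about 8.5% in these data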;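 further: 0% = DMSO-only wells as the low control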
V-ATPase pHluor: regulators of yeast V-ATPase proton pumping, primary screen, pHLuorin cytosolic pH fluorescence; response, % at 10 µM; 0.37% of 350,000 active; S. cerevisiae; in the data active means response mostly above about 7.3%, no sharp cut-off; inactive means mostly below about 5.4%; further: actives read high
Lipid droplet: inhibitors of hepatocyte lipid droplet formation, primary screen, imaging, high-throughput imaging, BODIPY stain; AID 1656, 2009; AML12 mouse hepatocytes, oleate lipid droplets; inhibition, % at 6.5 µM; 0.4% of 240,000 active;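 active means lipid droplet intensity inhibited by at least 50%, with more than 500 cells counted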
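Technique: fluorescence imaging, 20x objective, two fields per well / Assay system: AML12 hepatocytes (mouse) / Measure: % inhibition of lipid droplet signal / Doses: 6.5 µM single-point dosing / Incubation: overnight exposure / Reagent: 100 µM oleic acid challenge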
Rh123 counter: fluorescence retest of MPTP screen hits in isolated mitochondria, single concentration; inhibition, % at 10 µM; membrane potential, Rhodamine 123 fluorescence; shares compounds with MPTP block; 78% of 5,000 active; in the data active means inhibition above about 22%;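 further: 0% = DMSO vehicle and 100% = positive control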
MPTP swell DR: mitochondrial permeability transition pore inhibitors, dose response, biochemical, absorbance, uHTS hits; shares compounds with MPTP block; isolated mitochondria swelling; IC50, µM; 58% of 780 active; in the data active means IC50 below about 20 µM
MPTP cs DR: fluorescent counter-screen in isolated mitochondria, dose response, counter-screen for MPTP inhibitor project, biochemical, fluorescence, uHTS hits | 49% of 780 active | isolated mitochondria counterscreen, fluorescence read-out | shares compounds with MPTP block | IC50, µM; in the data active means IC50 below about 80 µM
The depositor's hits bear a star; i = inactive; · = not tested or not shown. Most compounds without a hit are left out; they make up all but 3.1% or so of the library.

SMILES	ADAM10 inh	aDG glyco up	MPTP block	ADAM17 inh	V-ATPase pHluor	Lipid droplet	Rh123 counter	others
CC(O)(c1ccc(F)c(F)c1)c1nc(-c2cccc(F)c2)cs1 (stereo unspecified)	5.7	0.1	5.6	3.9	·	·	·
Fc1ccc2[nH]c3c(N4CCN(c5ccccc5)CC4)ncnc3c2c1	-5.0	3.4	97.6*	-0.3	-5.0	-22.9	111.5*
CS/C(=C\[N+](=O)[O-])Nc1ccccc1	-6.0	-0.4	-3.9	0.7	-3.1	5.1	·
COc1ccc(N(CC(=O)Nc2ccc(C)cc2)S(=O)(=O)c2c(C)noc2C)cc1	-4.8	0.7	-0.1	-3.2	1.1	16.9	·
CCCCNS(=O)(=O)c1ccc2nc(SCC(=O)Nc3sccc3C#N)[nH]c2c1	20.1*	0.1	79.4*	12.7*	-1.1	·	-3.6	MPTP swell DR=11.2*;MPTP cs DR=<2.5*
CC(=O)Nc1ccc(S(=O)(=O)NCCSCc2c(Cl)cccc2Cl)cc1	-1.1	0.6	31.8	-1.8	0.8	·	·
COC(=O)CSc1nnc(-c2cccs2)o1	-5.3	·	·	-0.1	·	·	·
CN(Cc1cc(Cl)cc(Cl)c1O)Cc1c(O)ccc2ccccc12	-40.8	0.4	89.3*	-13.3	-0.7	·	84.9*
CC(C)OC(=O)NCCOC(=O)Nc1cccc(Cl)c1	4.2	0.3	99.5*	-0.5	0.3	·	92.5*
COc1ccccc1N(Cc1ccccc1)S(=O)(=O)c1cccc(C(=O)NC2CC(C)(C)NC(C)(C)C2)c1	0.6	9.1*	84.5*	1.1	-6.2	·	-18.4	MPTP swell DR=7.59*;MPTP cs DR=>80
O=C(Nc1ccc2ccccc2c1)c1ccccc1O	-23.9	0.0	98.2*	-8.8	-1.0	-43.7	92.2*
Cc1ccc(NC(=O)C2CCN(S(=O)(=O)c3ccc4c(c3)NC(=O)C(C)S4)CC2)cc1C (stereo unspecified)	16.2	1.5	97.5*	8.3	3.2	-12.3	88.6*
COc1ccc(S[C@]2(C(=O)N3CCN(c4ncccn4)CC3)CC(=O)N(c3ccc(Cl)cc3)[C@@H]2c2ccc(OC)cc2)cc1	-3.4	·	·	-3.5	·	·	·
Cc1ccc2sc(N(CCCN(C)C)C(=O)c3ccc(S(=O)(=O)N(C)Cc4ccccc4)cc3)nc2c1C	7.8	3.5	70.7*	3.8	-0.9	·	-9.6
CCOC(=O)[C@]12CCCCC/C=C\1N(Cc1ccc(OC)cc1)C(=O)[C@H]2CC(=O)NCc1cccc2ccccc12	11.4	·	·	7.2	·	·	·
Cc1ccc(S(=O)(=O)NC(C)(C)CSc2nnc(Nc3ccccc3)s2)cc1	12.6	1.6	64.7*	4.3	3.5	19.4	66.0*
CC1(C)SC(=S)N(NC(=O)Nc2cccc3ccccc23)C1N(O)C(=O)Nc1ccccc1 (stereo unspecified)	0.4	0.3	94.9*	4.8	-1.7	-20.0	73.7*
CCCCn1c(NC(=O)c2ccc(Br)o2)c(S(=O)(=O)c2ccccc2)c2nc3ccccc3nc21	i	0.0	77.9*	-204.3	-1.6	8.3	77.5*
COC(=O)c1cc(S(=O)(=O)N2CCN(c3ccccc3Cl)CC2)cn1C	-3.3	·	·	1.9	·	·	·
COc1ccccc1N(Cc1ccccc1)S(=O)(=O)c1cccc(C(=O)Nc2ncccc2C)c1	12.0	-0.1	-0.4	6.2	-1.9	·	·
O=C(NCc1ccc(C(=O)NCC2CCCO2)cc1)c1cccc(Br)c1 (stereo unspecified)	-12.1	·	·	-3.4	·	·	·
Cc1cc(OCC(=O)Nc2ccncc2)c(C)cc1Br	2.7	0.0	97.8*	3.9	-1.2	0.8	84.0*
CC(=O)c1ccc(Oc2cc(-c3ccccc3)nc(-c3ccccc3)n2)cc1	-4.7	-0.1	52.8*	-0.6	-0.4	-4.0	-1.1	MPTP swell DR=>100;MPTP cs DR=>80

From PubChem
